Experimental data pooled from the literature.
Each line is one published result; the experiments were not run side by side.
AXL: Tyrosine-protein kinase receptor UFO (AXL, Homo sapiens, UniProt P30530)

Compound | target | assay | setting | quantity | value
C#Cc1n[nH]c2c(-c3cn(C(C)c4ccccn4)c(=O)[nH]c3=O)cc(F)cc12 (centres unmarked) | Tyrosine-protein kinase receptor UFO (AXL, Homo sapiens, UniProt P30530, R499C) | enzyme activity, inhibitor | 1 µM | inhibition | 67.6%
CC(C)(C)c1cc(C=C(C#N)C#N)cc(Br)c1O | AXL | enzyme activity, inhibitor | 0.5 µM | remaining activity | 103%
N#CC1(c2ccccn2)CCN(Cc2cc(C(=O)O)c(=O)n3ccccc23)CC1 | AXL | cell-free assay, competition with immobilised ligand | 1 µM | remaining binding | 91%
Cn1cc(-c2cc(F)cc(N3CCn4c(cc5c4CCCC5)C3=O)c2CO)cc(Nc2ccc(N3CCN(C4COC4)CC3)cn2)c1=O | AXL | enzyme activity, inhibitor | 0.1 µM | inhibition | 12%
Cc1nn(C)cc1-c1nc2c(N3CCN(Cc4ccc(Cl)cc4)CC3)c(Cl)cnc2[nH]1 | AXL | binding, competition with immobilised ligand | 1 µM | remaining binding | 2.2%
O=c1[nH]c2ccccc2n1C1CCN(Cc2ccc(-c3[nH]c4cc5ncnc5cc4nc3-c3ccccc3)cc2)CC1 | AXL | cell-free assay | 0.5 µM | remaining signal | 105%
Cn1cc(-c2cccc(N3CCc4c(sc5c4CC(C)(C)C5)C3=O)c2CO)cc(Nc2ccncn2)c1=O | AXL | enzyme activity, inhibitor | 1 µM | inhibition | 3%
COc1cc(Nc2ncc(F)c(Nc3ccc4c(n3)NC(=O)C(C)(C)O4)n2)cc(OC)c1OC | AXL | binding, competition with immobilised ligand | 10 µM | inhibition | 100%
Cn1cncc1[C@](O)(COc1ccc(C#N)cc1-c1ccc(OC(F)(F)F)cc1)c1ccc(C#N)cc1 | AXL | cell-free assay, competition with immobilised ligand | 1 µM | remaining binding | 100%
Nc1ncc(-c2nc(N3CCOCC3)nc(N3CCOCC3)n2)c(C(F)F)n1 | AXL | binding, competition with immobilised ligand | 10 µM | remaining binding | 91%
COc1ncccc1-c1cnn2ccc(N3CCN(C(=O)OC(C)C)CC3)nc12 | AXL | binding, competition with immobilised ligand | 1 µM | remaining binding | 100%
